Laboratory results from ChEMBL document CHEMBL4425108, “A Selective and Slowly Reversible Inhibitor of l-Type Amino Acid Transporter 1 (LAT1) Potentiates Antiproliferative Drug Efficacy in Cancer Cells” (J Med Chem, 2016).
Calls of active or inactive are those of the source. No cut-off for these calls is given here.

How the values were obtained:
[1] = target: T1, Large neutral amino acids transporter small subunit 1 (Homo sapiens, UniProt Q01650); experiment: Competitive inhibition of [14C]-L-leucine uptake at LAT1 in human MCF7 cells preincubated for 5 mins followed by addition of substrate measured during 5 mins by liquid scintillation counting; assay type: cell-based
T1 sequence (Q01650 whole entry): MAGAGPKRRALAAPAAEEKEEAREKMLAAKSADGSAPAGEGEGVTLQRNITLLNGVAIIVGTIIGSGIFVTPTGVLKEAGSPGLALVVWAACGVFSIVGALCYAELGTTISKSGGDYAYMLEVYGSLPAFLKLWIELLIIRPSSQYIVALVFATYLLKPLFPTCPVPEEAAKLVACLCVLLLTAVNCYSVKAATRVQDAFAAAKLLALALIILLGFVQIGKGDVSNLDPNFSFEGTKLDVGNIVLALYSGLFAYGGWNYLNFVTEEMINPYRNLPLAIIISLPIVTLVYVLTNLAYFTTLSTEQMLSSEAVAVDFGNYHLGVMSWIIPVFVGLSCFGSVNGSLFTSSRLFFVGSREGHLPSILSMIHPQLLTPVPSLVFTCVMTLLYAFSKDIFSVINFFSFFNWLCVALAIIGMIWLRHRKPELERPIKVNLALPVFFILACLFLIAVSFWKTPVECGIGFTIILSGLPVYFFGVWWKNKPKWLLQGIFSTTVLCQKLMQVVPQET

[2] = target: T1, Large neutral amino acids transporter small subunit 1; experiment: Drug uptake in human MCF7 cells assessed as LAT1 mediated drug transport per mg of protein at 100 uM measured 30 mins after cold wash by HPLC analysis; assay type: ADME, cell-based; conditions: mcf7, 0.5 h
Procedure, shortened: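 MCF-7 monolayers were incubated with 100 µM compound in HBSS at 37 °C for 5 or 30 min. Cells got three washes with ice-cold or warm (37 °C) HBSS; in the warm 30 min arm they were washed after 5 min and again after 30 min. Lysates (0.1 M NaOH) were quantified by HPLC-UV against a spiked lysate standard curve and normalised to protein (Bio-Rad assay).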

[3] = target: T1, Large neutral amino acids transporter small subunit 1; experiment: Competitive binding to LAT1 in human MCF7 cells at 100 uM after 30 mins in presence of MCT1 inhibitor phloretin by HPLC analysis; assay type: cell-based
Procedure, shortened: (§1)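 MCF-7 cells incubated 30 min at 37 °C in HBSS (pH 7.4) holding 100 µM test compound plus 500 µM competitor. Cells washed three times with ice-cold HBSS and lysed in 0.1 M NaOH. Cell-associated compound measured by HPLC against a lysate-spiked standard curve and normalised to protein. Mean ± SD, n=3.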

[4] = target: T1, Large neutral amino acids transporter small subunit 1; experiment: Competitive binding to LAT1 in human MCF7 cells at 100 uM after 30 mins in presence of unselective OATP substrate L-thyroxine by HPLC analysis; assay type: cell-based; procedure, shortened: as §1
[5] = Chemical stability of the compound in Tris-HCl buffer at pH 7.4 and 37 degreeC measured after 24 hrs by HPLC method; assay type: physicochemical; conditions: pH 7.4, 24 h
Procedure, shortened: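 Incubated in isotonic Tris-HCl buffer, pH 7.4, at 37 °C for 24 h; monitored by UV-HPLC.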

[6] = Metabolic stability in mouse liver S9 fraction at 37 degreeC in presence of NADPH regenerating system measured after 2 hrs by HPLC analysis; assay type: ADME, subcellular; conditions: s9, 2 h
[7] = test system: MCF7; experiment: Antiproliferative activity against human MCF7 cells assessed as reduction in cell viability measured after 72 hrs by resazurin dye-based fluorimetric analysis; assay type: functional
Procedure, shortened: (§2)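 MCF-7 cells were seeded at 2 × 10^4 cells/well on collagen-coated plates and treated one day later. Agents were given alone or combined (25 or 100 µM with 100 µM partner drug) in growth medium for 3 days. Viability was read daily by resazurin fluorescence (ex 560/em 590 nm) and expressed relative to untreated controls.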

[8] = test system: MCF7; experiment: Antiproliferative activity against human MCF7 cells assessed as reduction in cell viability at 100 measured after 24 hrs by resazurin dye-based fluorimetric analysis; assay type: functional; procedure, shortened: as §2
[9] = target: T1, Large neutral amino acids transporter small subunit 1; experiment: Inhibition of LAT1 in human MCF7 cells assessed as potentiation of cisplatin-induced antiproliferative activity by measuring reduction in cell viability at 100 uM measured after 24 hrs by resazurin dye-based fluorimetric analysis
Procedure, shortened: (§3)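 MCF-7 cells seeded 2 × 10^4/well on collagen-coated plates, treated one day later in growth medium with inhibitor (25 or 100 µM) plus bestatin or cisplatin (100 µM) for up to 3 days. Viability read daily by resazurin fluorescence (ex 560/em 590 nm). Viability is treated relative to untreated control. Mean ± SD, n=3.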

[10] = target: T1, Large neutral amino acids transporter small subunit 1; experiment: Inhibition of LAT1 in human MCF7 cells assessed as potentiation of bestatin-induced antiproliferative activity by measuring reduction in cell viability at 25 uM measured after 48 hrs by resazurin dye-based fluorimetric analysis; procedure, shortened: as §3
[11] = target: T1, Large neutral amino acids transporter small subunit 1; experiment: Inhibition of LAT1 in human MCF7 cells assessed as potentiation of cisplatin-induced antiproliferative activity by measuring reduction in cell viability at 100 uM measured after 48 hrs by resazurin dye-based fluorimetric analysis; procedure, shortened: as §3
[12] = target: T1, Large neutral amino acids transporter small subunit 1; experiment: Inhibition of LAT1 in human MCF7 cells assessed as potentiation of bestatin-induced antiproliferative activity by measuring reduction in cell viability at 25 uM measured after 72 hrs by resazurin dye-based fluorimetric analysis; procedure, shortened: as §3
[13] = AUC (0 to 480 min) in mouse brain at 23 umol/kg, ip administered as bolus by LC-MS analysis; assay type: ADME, organism-based; set-up: time < 8 hr, dose 23 umol/kg, route intraperitoneal; conditions: in vivo, 8 h
Procedure, shortened: (§4)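 Male adult mice (25 ± 5 g) given a single i.p. bolus at 23 µmol/kg. The dosing solution was 1.36 mM in 10% (v/v) DMSO, 20% (w/v) hydroxypropyl-β-cyclodextrin and 0.9% NaCl. Animals were decapitated at seven time points from 10 to 480 min. Plasma and tissues were acetonitrile-precipitated with repaglinide internal standard and analysed by LC-MS. Parameters were derived from concentration–time data, mean ± SEM (n=3).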

[14] = Cmax in mouse kidney at 23 umol/kg, ip administered as bolus by LC-MS analysis; assay type: ADME, organism-based; set-up: dose 23 umol/kg, route intraperitoneal; conditions: in vivo; procedure, shortened: as §4
[15] = Cmax in mouse heart at 23 umol/kg, ip administered as bolus by LC-MS analysis; assay type: ADME, organism-based; set-up: dose 23 umol/kg, route intraperitoneal; conditions: in vivo; procedure, shortened: as §4
[16] = Fraction unbound in mouse brain at 23 umol/kg, ip administered as bolus by LC-MS analysis; assay type: ADME, organism-based
Procedure, shortened: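 Unbound fraction was measured by equilibrium dialysis at 100 µM in mouse plasma and in brain, liver, kidney, heart and prostate homogenates.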

[17] = Unbound AUC (0 to 480 mins) in mouse liver at 23 umol/kg, ip administered as bolus by LC-MS analysis; assay type: ADME, organism-based; conditions: in vivo
Procedure, shortened: (§5)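 Male mice (25 ± 5 g) dosed i.p. as a bolus at 23 µmol/kg in DMSO/hydroxypropyl-β-cyclodextrin/saline vehicle, sampled at time points 10–480 min; plasma and tissue homogenates (1:3 water) analysed by LC-MS. […] Mean ± SEM.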

[18] = fCmax in mouse kidney at 23 umol/kg, ip administered as bolus by LC-MS analysis; assay type: ADME, organism-based; conditions: in vivo; procedure, shortened: as §5
[19] = fCmax in mouse brain at 23 umol/kg, ip administered as bolus by LC-MS analysis; assay type: ADME, organism-based; conditions: in vivo; procedure, shortened: as §5
[20] = fCmax in mouse heart at 23 umol/kg, ip administered as bolus by LC-MS analysis; assay type: ADME, organism-based; conditions: in vivo; procedure, shortened: as §5
[21] = Tmax in mouse prostate at 23 umol/kg, ip administered as bolus by LC-MS analysis; assay type: ADME, organism-based, Prostate gland
Procedure, shortened: (§6)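 Adult male mice (25 ± 5 g) given a single i.p. bolus of 23 µmol/kg, dosing solution 1.36 mM in 10% (v/v) DMSO, 20% (w/v) hydroxypropyl-β-cyclodextrin, 0.9% NaCl in water. Decapitation at time points 10–480 min; plasma, brain, liver, prostate, kidney, heart collected. Acetonitrile precipitation with repaglinide internal standard, LC-MS (ESI positive). tmax and t½β taken from concentration-time data; mean ± SEM, n=3.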

[22] = Tmax in mouse heart at 23 umol/kg, ip administered as bolus by LC-MS analysis; assay type: ADME, organism-based; procedure, shortened: as §6
[23] = target: T1, Large neutral amino acids transporter small subunit 1; experiment: Binding affinity to LAT1 in human MCF7 cells at 100 uM after 30 mins by HPLC analysis; assay type: cell-based
Procedure, shortened: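 MCF-7 cells given 25-400 µM compound in pre-warmed HBSS (pH 7.4) at 37 °C for 30 min, washed three times with ice-cold HBSS, lysed in 0.1 M NaOH. Lysate quantified by HPLC-UV against a standard curve spiked into cell lysate. Amount normalised to protein (Bio-Rad assay, nmol/mg protein). n=3.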

SMILES: CNC(=O)COc1ccc(-c2c(C#N)c(NC(=O)c3cccc(C[C@H](N)C(=O)O)c3)n3c(nc4ccccc43)c2C#N)cc1
- IC50 [1]: 18.2 µM
- inhibition [1]: Dose-dependent effect
- Drug uptake [2]: 2.63 nmol/mg
- Activity [3]: Active
- Activity [4]: Active
- Stability [5]: Stable
- Stability [6]: Stable
- Activity [7]: Dose-dependent effect
- IC50 ([7]; MCF7, 72 h): 124 µM
- Activity [8]: 22.9%
- Activity [9]: 65%
- Activity [10]: 40.5%
- Activity [11]: 60.4%
- Activity [12]: 52.6%
- AUC [13]: 11 nmol/g/min
- Cmax [14]: 22.5 nmol/g
- Cmax [15]: 4.9 nmol/g
- fraction unbound [16]: 0.0103
- fAUC [17]: 18.9 nmol/g/min
- fCmax [18]: 0.37 nmol/g
- fCmax [19]: 0.02 nmol/g
- fCmax [20]: 0.08 nmol/g
- Tmax [21]: 30 min
- Tmax [22]: 30 min
- Activity [23]: Active
